Experimental data as given in ChEMBL document CHEMBL3421615, “Synthesis and identification of unprecedented selective inhibitors of CK1ε” (Eur J Med Chem, 2015).

Key:
HeLa = assay: Antiproliferative activity against human HeLa cells after 48 hrs incubation by SRB assay; type: functional
Outline: (§1)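 Cells kept in RPMI 1640 with 5% heat-inactivated FCS and 2 mM L-glutamine at 37 °C, 5% CO2. Plated at 10 000 (HBL-100, HeLa, SW1573), 15 000 (T-47D) or 20 000 (WiDr) cells/well. Dosing began day 1, in triplicate, over 1–100 range. DMSO stocks at 400× final top concentration; vehicle control 0.25% DMSO. Exposure 48 h, then TCA fixation 60 min at 4 °C. SRB read-out at 492 nm, background-corrected; GI50 from dose–response.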

WiDr = assay: Antiproliferative activity against human WiDr cells after 48 hrs incubation by SRB assay; type: functional; outline: as §1
[1] = Antiproliferative activity against human HBL100 cells after 48 hrs incubation by SRB assay; type: functional; settings: HBL-100, 48 h; outline: as §1
SW1573 = assay: Antiproliferative activity against human SW1573 cells after 48 hrs incubation by SRB assay; type: functional; settings: SW1573, 48 h; outline: as §1
T47D = assay: Antiproliferative activity against human T47D cells after 48 hrs incubation by SRB assay; type: functional; outline: as §1
[2] = molecular target: Casein kinase I isoform gamma-2 (Homo sapiens) (UniProt P78368); assay: Inhibition of human Casein kinase 1 gamma 2 assessed as residual activity at 10 uM relative to control
Sequence of Casein kinase I isoform gamma-2 (Homo sapiens) (P78368 whole entry, looked up, canonical isoform): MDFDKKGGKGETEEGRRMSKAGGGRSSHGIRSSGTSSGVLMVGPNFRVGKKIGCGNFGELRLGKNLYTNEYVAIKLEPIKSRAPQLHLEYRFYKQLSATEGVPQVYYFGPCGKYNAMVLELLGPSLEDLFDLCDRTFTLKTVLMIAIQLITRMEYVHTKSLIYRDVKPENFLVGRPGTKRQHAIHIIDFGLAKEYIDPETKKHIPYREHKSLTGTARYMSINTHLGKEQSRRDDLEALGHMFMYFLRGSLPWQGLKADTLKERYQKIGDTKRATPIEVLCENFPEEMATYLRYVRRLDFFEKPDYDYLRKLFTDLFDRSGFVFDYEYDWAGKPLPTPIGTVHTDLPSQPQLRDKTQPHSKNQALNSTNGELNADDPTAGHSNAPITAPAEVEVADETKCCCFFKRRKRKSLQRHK
Outline: (§2)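 KINOMEscan active-site-directed competition binding run against a 456-kinase panel (scanMAX), each compound at a single 10 µM concentration. Binding reported as percent of control, with DMSO set to 100%Ctrl and a positive control set to 0%Ctrl. Hit cut-off is 35%Ctrl.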

[3] = molecular target: Casein kinase II subunit alpha (Homo sapiens) (UniProt P68400); assay: Inhibition of human Casein kinase 2 alpha 1 polypeptide assessed as residual activity at 10 uM relative to control; outline: as §2
Sequence of Casein kinase II subunit alpha (Homo sapiens) (P68400 whole entry, looked up, canonical isoform): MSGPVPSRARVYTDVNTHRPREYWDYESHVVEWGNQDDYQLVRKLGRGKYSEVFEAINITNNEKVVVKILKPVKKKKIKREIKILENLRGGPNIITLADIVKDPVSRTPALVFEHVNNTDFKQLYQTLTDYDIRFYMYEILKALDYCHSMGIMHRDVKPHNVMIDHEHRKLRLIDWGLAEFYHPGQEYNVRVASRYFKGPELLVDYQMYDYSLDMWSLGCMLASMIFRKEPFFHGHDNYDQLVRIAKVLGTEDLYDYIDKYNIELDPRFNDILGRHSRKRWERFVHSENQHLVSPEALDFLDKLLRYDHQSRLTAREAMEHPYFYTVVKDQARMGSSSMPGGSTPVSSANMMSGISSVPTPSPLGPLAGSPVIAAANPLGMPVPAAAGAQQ

[4] = molecular target: Casein kinase I isoform delta (Homo sapiens) (UniProt P48730); assay: Inhibition of human Casein kinase 1 delta assessed as residual activity at 10 uM relative to control; outline: as §2
Sequence of Casein kinase I isoform delta (Homo sapiens) (P48730 whole entry, looked up, canonical isoform): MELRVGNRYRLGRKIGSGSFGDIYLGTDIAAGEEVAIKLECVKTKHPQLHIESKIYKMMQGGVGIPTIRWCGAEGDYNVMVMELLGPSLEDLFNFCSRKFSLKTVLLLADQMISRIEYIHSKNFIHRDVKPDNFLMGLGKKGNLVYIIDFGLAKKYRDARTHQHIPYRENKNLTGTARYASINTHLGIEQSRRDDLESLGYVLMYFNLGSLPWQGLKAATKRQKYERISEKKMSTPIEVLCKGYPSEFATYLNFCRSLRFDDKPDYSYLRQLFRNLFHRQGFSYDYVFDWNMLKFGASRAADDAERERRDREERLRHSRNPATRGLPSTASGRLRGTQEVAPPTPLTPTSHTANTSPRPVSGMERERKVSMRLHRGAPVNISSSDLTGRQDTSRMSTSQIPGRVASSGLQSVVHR

[5] = molecular target: Casein kinase II subunit alpha' (Homo sapiens) (UniProt P19784); assay: Inhibition of human Casein kinase 2 alpha prime polypeptide assessed as residual activity at 10 uM relative to control; outline: as §2
Sequence of Casein kinase II subunit alpha' (Homo sapiens) (P19784 whole entry, looked up, canonical isoform): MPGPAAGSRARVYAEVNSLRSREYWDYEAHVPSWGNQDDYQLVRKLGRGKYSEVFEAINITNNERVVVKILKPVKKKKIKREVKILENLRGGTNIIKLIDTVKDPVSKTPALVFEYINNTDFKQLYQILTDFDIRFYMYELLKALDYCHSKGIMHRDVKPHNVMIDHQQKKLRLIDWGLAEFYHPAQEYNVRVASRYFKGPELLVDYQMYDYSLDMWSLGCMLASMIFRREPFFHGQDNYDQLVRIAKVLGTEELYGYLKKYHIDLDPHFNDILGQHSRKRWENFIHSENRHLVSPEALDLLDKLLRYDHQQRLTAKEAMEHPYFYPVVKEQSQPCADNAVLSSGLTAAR

[6] = molecular target: Casein kinase I isoform alpha (Homo sapiens) (UniProt P48729); assay: Inhibition of human Casein kinase 1 alpha 1 assessed as residual activity at 10 uM relative to control; outline: as §2
Sequence of Casein kinase I isoform alpha (Homo sapiens) (P48729 2-337 limits assumed): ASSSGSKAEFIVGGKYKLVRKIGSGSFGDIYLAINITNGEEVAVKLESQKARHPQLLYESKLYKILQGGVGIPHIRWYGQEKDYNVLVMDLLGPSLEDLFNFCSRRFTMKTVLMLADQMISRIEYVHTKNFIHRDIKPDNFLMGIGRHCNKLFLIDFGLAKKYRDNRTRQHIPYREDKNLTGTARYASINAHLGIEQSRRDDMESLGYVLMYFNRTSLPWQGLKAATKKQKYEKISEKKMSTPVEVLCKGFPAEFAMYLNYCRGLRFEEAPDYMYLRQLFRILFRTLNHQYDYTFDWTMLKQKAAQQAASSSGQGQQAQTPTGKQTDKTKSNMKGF

[7] = molecular target: T1, Casein kinase I isoform alpha-like (Homo sapiens) (UniProt Q8N752); assay: Inhibition of human Casein kinase 1 alpha 1-like assessed as residual activity at 10 uM relative to control; outline: as §2
T1 sequence (whole entry): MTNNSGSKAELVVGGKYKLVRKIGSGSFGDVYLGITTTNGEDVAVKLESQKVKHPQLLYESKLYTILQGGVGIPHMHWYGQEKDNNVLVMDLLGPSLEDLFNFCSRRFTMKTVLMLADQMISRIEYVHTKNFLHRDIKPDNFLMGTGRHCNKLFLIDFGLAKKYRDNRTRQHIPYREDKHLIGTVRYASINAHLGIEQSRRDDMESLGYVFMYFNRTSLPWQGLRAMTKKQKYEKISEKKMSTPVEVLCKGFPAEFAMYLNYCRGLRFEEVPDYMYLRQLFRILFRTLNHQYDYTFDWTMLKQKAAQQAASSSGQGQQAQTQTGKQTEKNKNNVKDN

[8] = molecular target: Casein kinase I isoform epsilon (Homo sapiens, UniProt P49674); assay: Inhibition of human Casein kinase 1 epsilon assessed as residual activity at 10 uM relative to control; outline: as §2
Sequence of Casein kinase I isoform epsilon (P49674 whole entry, looked up, canonical isoform): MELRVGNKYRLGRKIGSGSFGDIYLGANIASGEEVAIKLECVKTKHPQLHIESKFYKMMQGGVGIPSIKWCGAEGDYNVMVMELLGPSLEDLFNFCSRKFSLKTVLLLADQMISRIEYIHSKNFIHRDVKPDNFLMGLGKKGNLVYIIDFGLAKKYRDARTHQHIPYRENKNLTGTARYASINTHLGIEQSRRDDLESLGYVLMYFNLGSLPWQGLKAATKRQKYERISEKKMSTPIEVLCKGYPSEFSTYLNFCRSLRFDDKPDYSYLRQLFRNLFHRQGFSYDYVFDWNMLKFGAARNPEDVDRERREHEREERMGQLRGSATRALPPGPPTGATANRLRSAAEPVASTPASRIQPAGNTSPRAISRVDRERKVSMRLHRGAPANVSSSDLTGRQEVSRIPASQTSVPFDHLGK

[9] = molecular target: Casein kinase I isoform gamma-3 (Homo sapiens) (UniProt Q9Y6M4); assay: Inhibition of human Casein kinase 1 gamma 3 assessed as residual activity at 10 uM relative to control; outline: as §2
Sequence of Casein kinase I isoform gamma-3 (Homo sapiens) (Q9Y6M4 whole entry, looked up, canonical isoform): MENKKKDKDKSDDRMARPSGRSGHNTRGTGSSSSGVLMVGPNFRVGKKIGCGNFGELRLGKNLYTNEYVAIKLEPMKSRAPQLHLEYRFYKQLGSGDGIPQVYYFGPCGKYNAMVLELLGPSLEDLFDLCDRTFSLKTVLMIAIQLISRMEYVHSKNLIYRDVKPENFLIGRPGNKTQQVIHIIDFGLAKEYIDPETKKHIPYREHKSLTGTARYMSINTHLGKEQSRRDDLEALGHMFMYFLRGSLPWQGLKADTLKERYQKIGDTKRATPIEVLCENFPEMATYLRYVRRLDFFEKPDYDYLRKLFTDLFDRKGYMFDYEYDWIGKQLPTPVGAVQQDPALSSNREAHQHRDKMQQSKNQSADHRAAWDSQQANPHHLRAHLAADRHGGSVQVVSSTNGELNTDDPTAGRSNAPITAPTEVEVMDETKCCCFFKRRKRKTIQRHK

[10] = molecular target: Casein kinase I isoform gamma-1 (Homo sapiens) (UniProt Q9HCP0); assay: Inhibition of human Casein kinase 1 gamma 1 assessed as residual activity at 10 uM relative to control; outline: as §2
Sequence of Casein kinase I isoform gamma-1 (Homo sapiens) (Q9HCP0 whole entry, looked up, canonical isoform): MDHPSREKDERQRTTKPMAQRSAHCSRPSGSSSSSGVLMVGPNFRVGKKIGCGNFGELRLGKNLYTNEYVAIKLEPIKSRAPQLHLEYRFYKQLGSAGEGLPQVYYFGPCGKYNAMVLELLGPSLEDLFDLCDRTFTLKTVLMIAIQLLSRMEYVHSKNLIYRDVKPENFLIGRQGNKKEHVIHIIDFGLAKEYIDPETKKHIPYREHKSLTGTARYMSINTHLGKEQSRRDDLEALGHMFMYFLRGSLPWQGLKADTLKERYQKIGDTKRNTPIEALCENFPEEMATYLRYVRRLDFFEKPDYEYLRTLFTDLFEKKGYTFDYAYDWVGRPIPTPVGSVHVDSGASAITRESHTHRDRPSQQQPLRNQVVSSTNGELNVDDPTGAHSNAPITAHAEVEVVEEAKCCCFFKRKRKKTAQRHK

CCCCCCCCCCCCCCC[C@@H](O)[C@@H](N)C(C)C
GI50 (HeLa): 21 µM | GI50 (WiDr): 20 µM | GI50 [1]: 4.9 µM | GI50 (SW1573): 7.2 µM | GI50 (T47D): 18 µM

CCCCCCCCCCCCCCC[C@@H](O)[C@H](C)N
Activity [2]: 100% | Activity [3]: 87% | GI50 (HeLa): 2.6 µM | GI50 (WiDr): 0.7 µM | GI50 [1]: 2.3 µM | Activity [4]: 100% | Activity [5]: 98% | Activity [6]: 100% | Activity [7]: 100% | Activity [8]: 60% | Activity [9]: 100% | GI50 (SW1573): 1.3 µM | GI50 (T47D): 0.9 µM | Activity [10]: 98%

CCCCCCCCC[C@@H](O)[C@@H](N)Cc1ccccc1
Activity [2]: 96% | Activity [3]: 70% | GI50 (HeLa): 18 µM | GI50 (WiDr): 12 µM | GI50 [1]: 14 µM | Activity [4]: 93% | Activity [5]: 100% | Activity [6]: 95% | Activity [7]: 88% | Activity [8]: 27% | Activity [9]: 71% | GI50 (SW1573): 16 µM | GI50 (T47D): 17 µM | Activity [10]: 100%

CCCCCCCCC[C@@H](O)[C@@H](N)Cc1ccc(O)cc1
GI50 (HeLa): 20 µM | GI50 (WiDr): 12 µM | GI50 [1]: 14 µM | GI50 (SW1573): 18 µM | GI50 (T47D): 17 µM

CCCCCCCCCCCCCCC[C@@H](O)[C@@H](N)C(C)CC (single isomer, unassigned)
GI50 (HeLa): 20 µM | GI50 (WiDr): 13 µM | GI50 [1]: 2.4 µM | GI50 (SW1573): 3.4 µM | GI50 (T47D): 17 µM

COc1cc([C@@H]2c3cc4c(cc3[C@@H](O[C@@H]3O[C@@H]5CO[C@@H](C)O[C@H]5[C@H](O)[C@H]3O)[C@H]3COC(=O)[C@H]23)OCO4)cc(OC)c1O [ETOPOSIDE]
GI50 (HeLa): 2 µM | GI50 (WiDr): 26 µM | GI50 [1]: 1.9 µM | GI50 (SW1573): 3 µM | GI50 (T47D): 15 µM

CCCCCCCCC[C@@H](O)[C@@H](N)C(C)C
GI50 (HeLa): 20 µM | GI50 (WiDr): 11 µM | GI50 [1]: 14 µM | GI50 (SW1573): 17 µM | GI50 (T47D): 17 µM

CCCCCCCCCCCCCCC[C@@H](O)[C@@H](N)[C@@H](C)O
Activity [2]: 87% | Activity [3]: 71% | GI50 (HeLa): 19 µM | GI50 (WiDr): 18 µM | GI50 [1]: 21 µM | Activity [4]: 90% | Activity [5]: 100% | Activity [6]: 100% | Activity [7]: 100% | Activity [8]: 43% | Activity [9]: 82% | GI50 (SW1573): 17 µM | GI50 (T47D): 19 µM | Activity [10]: 100%

CCCCCCCCC[C@@H](O)[C@@H](N)C(C)CC (single isomer, unassigned)
GI50 (HeLa): 20 µM | GI50 (WiDr): 2.3 µM | GI50 [1]: 13 µM | GI50 (SW1573): 13 µM | GI50 (T47D): 14 µM

CCCCCCCCC[C@@H](O)[C@H](C)N
GI50 (HeLa): 9.2 µM | GI50 (WiDr): 17 µM | GI50 [1]: 6.6 µM | GI50 (SW1573): 9.5 µM | GI50 (T47D): 12 µM

CCCCCCCCC[C@@H](O)[C@@H](N)[C@@H](C)O
GI50 (HeLa): 17 µM | GI50 (WiDr): 14 µM | GI50 [1]: 13 µM | GI50 (SW1573): 17 µM | GI50 (T47D): 16 µM

CCCCCCCCCCCCCCC[C@@H](O)[C@@H](N)CO [DIHYDROSPINGOSINE]
GI50 (HeLa): 15 µM | GI50 (WiDr): 19 µM | GI50 [1]: 25 µM | GI50 (SW1573): 4.5 µM | GI50 (T47D): 22 µM

CCCCCCCCCCCCCCC[C@@H](O)[C@@H](N)CC(C)C
Activity [2]: 94% | Activity [3]: 84% | GI50 (HeLa): 19 µM | GI50 (WiDr): 4.9 µM | GI50 [1]: 2.4 µM | Activity [4]: 89% | Activity [5]: 100% | Activity [6]: 93% | Activity [7]: 91% | Activity [8]: 48% | Activity [9]: 93% | GI50 (SW1573): 2.8 µM | GI50 (T47D): 15 µM | Activity [10]: 98%

CCCCCCCCC[C@@H](O)[C@@H](N)CC(C)C
GI50 (HeLa): 21 µM | GI50 (WiDr): 5.9 µM | GI50 [1]: 14 µM | GI50 (SW1573): 14 µM | GI50 (T47D): 11 µM

CCCCCCCCCCCCCCC[C@@H](O)[C@@H](N)Cc1ccccc1
GI50 (HeLa): 1.3 µM | GI50 (WiDr): 2.3 µM | GI50 [1]: 2.9 µM | GI50 (SW1573): 2.1 µM | GI50 (T47D): 1.8 µM
